The source made the active and inactive calls. The rule behind the calls is not given here.

The nature of test [1]: Cytotoxicity against human HeLaS3 cells assessed as cell viability after 24 hrs by tryptan blue staining-based cell counting. The class given is functional. As to conditions: HeLa S3, 24 h. The method in brief: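 HeLa-S3 cervix carcinoma cells (ATCC) grown in RPMI 1640 with 10% heat-inactivated FBS, 1% L-glutamine, 1% penicillin/streptomycin at 37 C, 5% CO2. Plated at 0.1 × 10^6 cells/mL for 24 h, then treated 24 h with compounds or 0.3% DMSO. Cells trypsinized, stained with 0.4% trypan blue, counted on a viability analyzer; IC50 from three independent experiments.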

Test [2] relates to HEK293. The test is described as follows: Cytotoxicity against human HEK293 cells assessed as cell viability after 24 hrs by tryptan blue staining-based cell counting. The conditions noted are these: HEK293, 24 h. The method in brief: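 HEK293 cells from ATCC, kept in DMEM with 10% heat-inactivated FBS, 1% L-glutamine, 1% penicillin/streptomycin, 37 C, 5% CO2. Seeded at 0.1 × 10^6 cells/mL in 24-well plates, grown 24 h, then exposed to compounds or 0.3% DMSO solvent for 24 h. Trypsinized cells stained with 0.4% trypan blue and counted by viability analyzer; IC50 from three independent experiments.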

Test [3] deals with T1, 5-hydroxytryptamine receptor 1A (Homo sapiens) (UniProt P08908).
T1 sequence (whole entry): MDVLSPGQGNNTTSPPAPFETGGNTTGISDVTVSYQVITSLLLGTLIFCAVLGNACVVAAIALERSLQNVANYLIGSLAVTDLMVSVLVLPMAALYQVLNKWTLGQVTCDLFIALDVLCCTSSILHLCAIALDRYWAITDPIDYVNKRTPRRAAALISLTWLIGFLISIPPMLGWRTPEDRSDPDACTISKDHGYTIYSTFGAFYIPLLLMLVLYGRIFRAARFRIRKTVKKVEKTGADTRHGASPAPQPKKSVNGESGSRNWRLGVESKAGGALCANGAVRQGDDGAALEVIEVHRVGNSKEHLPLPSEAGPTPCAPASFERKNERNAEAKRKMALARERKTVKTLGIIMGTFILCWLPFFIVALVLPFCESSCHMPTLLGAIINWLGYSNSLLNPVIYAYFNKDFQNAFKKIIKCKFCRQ
The test is described as follows: Binding affinity to 5HT1A receptor at 20 uM by radioligand displacement assay. In general terms: In a radioligand displacement assay an active substance lowers the binding of a labelled ligand.

Test [4] relates to HL-60. As to the kind of experiment: Cytotoxicity against human HL60 cells assessed as cell viability after 24 hrs by tryptan blue staining-based cell counting. As to conditions: HL-60, 24 h. The class given is functional. The procedure, abridged:
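HL-60 promyelocytic leukemia cells (ATCC) kept in RPMI 1640 with 10% heat-inactivated FBS, 1% L-glutamine, 1% penicillin/streptomycin, 37 C, 5% CO2. Seeded at 0.1 × 10^6 cells/mL, grown 24 h, then exposed 24 h to compounds or 0.3% DMSO solvent. Suspension cells stained with 0.4% trypan blue and counted on a viability analyzer; IC50 from three independent experiments.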

Test [5] has as its target Cannabinoid receptor 2 (Homo sapiens) (UniProt P34972). The test is described as follows: Binding affinity to CB2 receptor at 20 uM by radioligand displacement assay.
In test [6] the target is Transient receptor potential cation channel subfamily V member 1 (Homo sapiens) (UniProt Q8NER1). As to the kind of experiment: Binding affinity to TRPV1 receptor at 20 uM by radioligand displacement assay.
Test [7] relates to MCF7. As to the kind of experiment: Cytotoxicity against human MCF7 cells assessed as cell viability after 24 hrs by tryptan blue staining-based cell counting. The class given is functional. The conditions noted are these: MCF7, 24 h. The method in brief: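 MCF-7 breast adenocarcinoma cells (ATCC) in DMEM with 10% heat-inactivated FBS, 1% L-glutamine, 1% penicillin/streptomycin, 37 C, 5% CO2. Cultured at 0.2 × 10^6 cells/mL for 48 h before 24 h exposure to compounds or 0.3% DMSO. Trypsinized cells stained with 0.4% trypan blue and counted on a viability analyzer; IC50 from three independent experiments.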

In test [8] the target is Cannabinoid receptor 1 (Homo sapiens) (UniProt P21554). The test is described as follows: Binding affinity to CB1 receptor at 20 uM by radioligand displacement assay.
Chain of Cannabinoid receptor 1 (Homo sapiens) (P21554 whole entry): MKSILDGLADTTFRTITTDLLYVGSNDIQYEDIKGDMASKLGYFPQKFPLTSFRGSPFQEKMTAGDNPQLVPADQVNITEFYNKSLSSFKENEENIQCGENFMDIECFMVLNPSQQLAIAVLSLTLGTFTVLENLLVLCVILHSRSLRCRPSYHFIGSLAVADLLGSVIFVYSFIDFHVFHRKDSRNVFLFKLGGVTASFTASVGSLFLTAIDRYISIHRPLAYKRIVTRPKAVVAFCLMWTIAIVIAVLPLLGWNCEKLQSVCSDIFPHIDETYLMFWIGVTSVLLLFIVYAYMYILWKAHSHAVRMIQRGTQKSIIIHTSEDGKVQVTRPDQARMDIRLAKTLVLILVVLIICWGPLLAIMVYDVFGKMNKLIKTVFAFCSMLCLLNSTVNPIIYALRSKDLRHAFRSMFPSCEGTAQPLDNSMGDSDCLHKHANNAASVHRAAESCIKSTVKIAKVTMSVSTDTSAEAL

Chain of Transient receptor potential cation channel subfamily V member 1 (Homo sapiens) (Q8NER1 whole entry): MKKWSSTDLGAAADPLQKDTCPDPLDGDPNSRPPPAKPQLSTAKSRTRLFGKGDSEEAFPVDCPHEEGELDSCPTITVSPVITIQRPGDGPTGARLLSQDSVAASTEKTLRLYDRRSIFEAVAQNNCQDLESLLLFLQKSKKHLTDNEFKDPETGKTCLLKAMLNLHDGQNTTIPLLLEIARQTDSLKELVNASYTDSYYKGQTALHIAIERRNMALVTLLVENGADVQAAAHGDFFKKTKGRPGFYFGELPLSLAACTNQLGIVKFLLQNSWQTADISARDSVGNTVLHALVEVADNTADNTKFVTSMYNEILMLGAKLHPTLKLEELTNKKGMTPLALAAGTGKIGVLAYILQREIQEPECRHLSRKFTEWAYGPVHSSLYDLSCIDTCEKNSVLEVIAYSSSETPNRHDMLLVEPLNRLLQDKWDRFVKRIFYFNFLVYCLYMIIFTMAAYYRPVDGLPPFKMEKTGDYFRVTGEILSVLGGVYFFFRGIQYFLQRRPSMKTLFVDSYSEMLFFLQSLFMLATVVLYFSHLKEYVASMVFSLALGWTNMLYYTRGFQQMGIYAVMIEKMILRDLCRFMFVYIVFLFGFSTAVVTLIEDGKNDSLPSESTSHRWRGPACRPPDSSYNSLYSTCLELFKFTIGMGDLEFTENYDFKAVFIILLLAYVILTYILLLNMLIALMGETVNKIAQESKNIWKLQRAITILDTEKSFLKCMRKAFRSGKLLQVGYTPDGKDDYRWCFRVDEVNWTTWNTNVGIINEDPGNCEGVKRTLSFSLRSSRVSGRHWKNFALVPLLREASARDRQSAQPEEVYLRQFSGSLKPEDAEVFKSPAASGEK
Chain of Cannabinoid receptor 2 (Homo sapiens) (P34972 whole entry): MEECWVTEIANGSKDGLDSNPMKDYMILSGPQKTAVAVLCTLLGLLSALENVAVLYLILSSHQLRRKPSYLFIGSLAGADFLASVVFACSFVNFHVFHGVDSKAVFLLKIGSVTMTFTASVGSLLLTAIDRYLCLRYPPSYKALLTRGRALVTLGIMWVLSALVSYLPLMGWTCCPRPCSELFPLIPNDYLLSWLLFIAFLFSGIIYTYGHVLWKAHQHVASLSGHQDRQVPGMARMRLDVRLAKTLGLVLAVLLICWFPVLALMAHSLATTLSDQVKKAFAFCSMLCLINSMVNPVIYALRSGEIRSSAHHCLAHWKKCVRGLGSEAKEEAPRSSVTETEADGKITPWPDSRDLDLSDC

As usually defined, the IC50 is the point on the concentration scale where inhibition reaches its midpoint. With `C=C(C)C(O)CCC(=C)[C@@H]1CCC(C)=C[C@H]1c1c(O)cc(C)cc1O` (mixture of isomers) [FERRUGINENE C], the IC50 is greater than 20 µM in test [1], greater than 20 µM in test [2], greater than 13.7 µM in test [4] and greater than 20 µM in test [7]. Besides, the outcome in test [3], in test [6] and in test [8] was inactive. Further, the outcome in test [5] was Active.
For the compound `C=C(C)C(O)CCC(=C)[C@@H]1CC[C@](C)(O)[C@H]2Oc3cc(C)cc(O)c3[C@@H]12` (some centres not stated) [FERRUGINENE A], the IC50 in test [1], in test [4] and in test [7] was greater than 20 µM in each case. The result in test [3], in test [5], in test [6] and in test [8] was inactive.
For the compound `C=C(C/C=C/C(C)(C)O)[C@@H]1CC[C@](C)(O)[C@H]2Oc3cc(C)cc(O)c3[C@@H]12` [FERRUGINENE B], the IC50 in test [1], in test [4] and in test [7] was greater than 20 µM each time. Also, the result in test [3], in test [5] and in test [8] was inactive. Besides, the result in test [6] was Active.

These data come from ChEMBL document CHEMBL1772939, “Ferruginenes A-C from Rhododendron ferrugineum and their cytotoxic evaluation” (J Nat Prod, 2011).
